Tests used:
[1] = test system: Receptor-type tyrosine-protein kinase FLT3 (Homo sapiens), P36888 [K663Q]; experiment: Binding affinity to human partial length FLT3 K663Q mutant (V592 to Y969 residues) expressed in Escherichia coli BL21 at 1 uM by Kinomescan method relative to control
[2] = test system: Tyrosine-protein kinase ABL1 (Homo sapiens), P00519 [M351T]; experiment: Binding affinity to human phosphorylated ABL1 M351T mutant (S229 to K512 residues) expressed in HEK293 cells at 1 uM by Kinomescan method relative to control; format: cell-based
[3] = molecular target: Serine/threonine-protein kinase PAK 2 (Homo sapiens) (UniProt Q13177); experiment: Binding affinity to wild-type human partial length PAK2 (P151 to R525 residues) expressed in Escherichia coli BL21 at 1 uM by Kinomescan method relative to control
[4] = molecular target: Serine/threonine-protein kinase Nek6 (Homo sapiens) (UniProt Q9HC98); experiment: Binding affinity to wild-type human full length NEK6 (M8 to T313 residues) expressed in Escherichia coli BL21 at 1 uM by Kinomescan method relative to control
Procedure, shortened: (§1)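 Kinome-wide competition binding panel run by an outside provider, with each compound tested at a single concentration. Activity is read against the kinase panel.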

[5] = molecular target: Activin receptor type-1B (Homo sapiens) (UniProt P36896); experiment: Binding affinity to wild-type human ACVR1B (S187 to I505 residues) expressed in Escherichia coli BL21 at 1 uM by Kinomescan method relative to control
[6] = molecular target: Serine/threonine-protein kinase SIK3 (Homo sapiens) (UniProt Q9Y2K2); experiment: Binding affinity to wild-type human partial length QSK (A90 to L395 residues) expressed in HEK293 cells at 1 uM by Kinomescan method relative to control; format: cell-based
[7] = molecular target: Casein kinase I isoform epsilon (Homo sapiens) (UniProt P49674); experiment: Binding affinity to wild-type human full length CSNK1E (M1 to K416 residues) expressed in Escherichia coli BL21 at 1 uM by Kinomescan method relative to control
Procedure, shortened: (§2)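 Run as one kinome-wide competition binding panel with each compound at a single fixed concentration. Results were plotted as a kinome-wide selectivity map.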

[8] = molecular target: Serine/threonine-protein kinase BRSK1 (Homo sapiens) (UniProt Q8TDC3); experiment: Binding affinity to wild-type human partial length BRSK1 (M1 to E754 residues) expressed in Escherichia coli BL21 at 1 uM by Kinomescan method relative to control
Serine/threonine-protein kinase BRSK1 (Homo sapiens), sequence (Q8TDC3 whole entry, the tested form may be a part): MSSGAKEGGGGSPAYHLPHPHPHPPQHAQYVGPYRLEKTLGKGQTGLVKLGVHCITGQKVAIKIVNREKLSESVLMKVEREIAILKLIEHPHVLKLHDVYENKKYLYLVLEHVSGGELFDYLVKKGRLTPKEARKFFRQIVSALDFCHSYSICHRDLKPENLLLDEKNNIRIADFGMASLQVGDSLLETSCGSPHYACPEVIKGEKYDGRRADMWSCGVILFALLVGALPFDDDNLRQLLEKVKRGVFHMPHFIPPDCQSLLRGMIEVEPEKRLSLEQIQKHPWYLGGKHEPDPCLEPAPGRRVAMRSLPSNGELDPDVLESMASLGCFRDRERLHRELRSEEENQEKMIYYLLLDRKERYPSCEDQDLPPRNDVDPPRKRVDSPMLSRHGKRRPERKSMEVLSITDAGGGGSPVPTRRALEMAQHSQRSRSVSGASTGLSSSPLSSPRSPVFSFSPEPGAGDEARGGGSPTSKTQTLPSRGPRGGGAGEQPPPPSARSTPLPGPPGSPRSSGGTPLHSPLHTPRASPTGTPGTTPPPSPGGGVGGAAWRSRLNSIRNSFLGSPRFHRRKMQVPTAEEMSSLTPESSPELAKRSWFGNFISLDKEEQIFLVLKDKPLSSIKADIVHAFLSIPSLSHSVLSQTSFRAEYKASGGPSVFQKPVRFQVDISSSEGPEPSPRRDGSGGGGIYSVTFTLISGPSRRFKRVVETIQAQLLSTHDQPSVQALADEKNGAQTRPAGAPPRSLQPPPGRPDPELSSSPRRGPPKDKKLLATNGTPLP

[9] = molecular target: Serine/threonine-protein kinase Nek3 (Homo sapiens) (UniProt P51956); experiment: Binding affinity to wild-type human full length NEK3 (M1 to R506 residues) expressed in HEK293 cells at 1 uM by Kinomescan method relative to control; format: cell-based; procedure, shortened: as §1
[10] = molecular target: Mast/stem cell growth factor receptor Kit (Homo sapiens) (UniProt P10721); experiment: Binding affinity to wild-type human partial length autoinhibited KIT (Y545 to D952 residues) expressed in HEK293 cells at 1 uM by Kinomescan method relative to control; format: cell-based; set-up: scale not given: the % may be the effect or the level left
Mast/stem cell growth factor receptor Kit (Homo sapiens), sequence (P10721 whole entry, the tested form may be a part): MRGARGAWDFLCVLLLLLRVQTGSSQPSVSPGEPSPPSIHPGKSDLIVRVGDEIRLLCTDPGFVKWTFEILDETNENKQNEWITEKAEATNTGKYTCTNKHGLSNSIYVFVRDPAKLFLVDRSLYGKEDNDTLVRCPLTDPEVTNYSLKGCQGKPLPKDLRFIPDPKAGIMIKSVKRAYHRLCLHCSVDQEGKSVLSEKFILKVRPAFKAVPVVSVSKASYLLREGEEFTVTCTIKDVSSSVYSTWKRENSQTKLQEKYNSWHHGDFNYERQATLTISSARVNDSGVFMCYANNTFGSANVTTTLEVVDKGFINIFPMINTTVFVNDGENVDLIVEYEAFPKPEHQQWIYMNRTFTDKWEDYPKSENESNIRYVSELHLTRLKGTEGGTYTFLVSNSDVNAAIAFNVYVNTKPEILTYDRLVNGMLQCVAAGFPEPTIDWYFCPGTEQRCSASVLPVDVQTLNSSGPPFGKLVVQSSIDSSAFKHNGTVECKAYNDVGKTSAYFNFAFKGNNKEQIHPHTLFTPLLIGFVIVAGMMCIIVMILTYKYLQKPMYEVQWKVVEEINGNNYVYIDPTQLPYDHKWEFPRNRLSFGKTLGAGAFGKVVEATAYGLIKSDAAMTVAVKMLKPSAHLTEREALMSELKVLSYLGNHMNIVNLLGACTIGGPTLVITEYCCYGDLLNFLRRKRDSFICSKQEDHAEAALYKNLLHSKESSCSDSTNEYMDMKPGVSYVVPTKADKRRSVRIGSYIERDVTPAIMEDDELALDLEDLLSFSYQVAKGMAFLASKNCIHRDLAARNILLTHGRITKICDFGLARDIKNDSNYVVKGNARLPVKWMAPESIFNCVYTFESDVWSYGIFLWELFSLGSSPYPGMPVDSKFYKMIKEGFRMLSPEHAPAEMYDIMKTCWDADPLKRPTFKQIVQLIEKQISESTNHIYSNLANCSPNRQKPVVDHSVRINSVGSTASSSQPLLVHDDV

[11] = test system: Epidermal growth factor receptor (Homo sapiens), P00533 [G719S]; experiment: Binding affinity to human partial length EGFR G719S mutant (R669 to V1011 residues) expressed in Escherichia coli BL21 at 1 uM by Kinomescan method relative to control
[12] = test system: Mast/stem cell growth factor receptor Kit (Homo sapiens), P10721 [V559D,T670I]; experiment: Binding affinity to human partial length KIT V559D/T670I double mutant (Y545 to D952 residues) expressed in Escherichia coli BL21 at 1 uM by Kinomescan method relative to control
[13] = molecular target: Serine/threonine-protein kinase 10 (Homo sapiens) (UniProt O94804); experiment: Binding affinity to wild-type human partial length LOK (E16 to V314 residues) expressed in Escherichia coli BL21 at 1 uM by Kinomescan method relative to control
[14] = molecular target: Serine/threonine-protein kinase Nek10 (Homo sapiens) (UniProt Q6ZWH5); experiment: Binding affinity to wild-type human partial length NEK10 (L488 to R809 residues) expressed in HEK293 cells at 1 uM by Kinomescan method relative to control; format: cell-based
[15] = molecular target: Interleukin-1 receptor-associated kinase 3 (Homo sapiens) (UniProt Q9Y616); experiment: Binding affinity to wild-type human partial length IRAK3 (V147 to E596 residues) expressed in Escherichia coli BL21 at 1 uM by Kinomescan method relative to control
[16] = molecular target: Macrophage colony-stimulating factor 1 receptor (Homo sapiens) (UniProt P07333); experiment: Binding affinity to wild-type human partial length autoinhibited CSF1R (Y538 to S939 residues) expressed in HEK293 cells at 1 uM by Kinomescan method relative to control; format: cell-based; set-up: scale not given: the % may be the effect or the level left
[17] = molecular target: Rhodopsin kinase GRK7 (Homo sapiens) (UniProt Q8WTQ7); experiment: Binding affinity to wild-type human full length GRK7 (M1 to L553 residues) expressed in HEK293 cells at 1 uM by Kinomescan method relative to control; format: cell-based; procedure, shortened: as §2
Rhodopsin kinase GRK7 (Homo sapiens), sequence (Q8WTQ7 whole entry, the tested form may be a part): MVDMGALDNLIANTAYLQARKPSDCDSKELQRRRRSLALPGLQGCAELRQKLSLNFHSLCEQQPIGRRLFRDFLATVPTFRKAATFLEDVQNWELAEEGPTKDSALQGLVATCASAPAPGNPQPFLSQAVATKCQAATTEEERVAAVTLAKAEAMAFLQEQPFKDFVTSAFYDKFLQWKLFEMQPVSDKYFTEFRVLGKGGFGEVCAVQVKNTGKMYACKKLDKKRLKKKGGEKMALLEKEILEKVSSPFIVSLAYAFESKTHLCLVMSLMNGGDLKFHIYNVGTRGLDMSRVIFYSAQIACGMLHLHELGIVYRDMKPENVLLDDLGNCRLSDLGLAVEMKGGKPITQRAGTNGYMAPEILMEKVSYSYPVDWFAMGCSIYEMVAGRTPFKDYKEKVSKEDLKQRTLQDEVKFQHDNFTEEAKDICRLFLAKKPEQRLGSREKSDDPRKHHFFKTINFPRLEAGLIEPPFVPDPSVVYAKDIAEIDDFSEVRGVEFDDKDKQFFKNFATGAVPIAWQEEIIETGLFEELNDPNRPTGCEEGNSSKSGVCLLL

[18] = molecular target: Fibroblast growth factor receptor 1 (Homo sapiens) (UniProt P11362); experiment: Binding affinity to wild-type human partial length FGFR1 (P357 to V669 residues) expressed in Escherichia coli BL21 at 1 uM by Kinomescan method relative to control
Fibroblast growth factor receptor 1 (Homo sapiens), sequence (P11362 22-822 limits assumed): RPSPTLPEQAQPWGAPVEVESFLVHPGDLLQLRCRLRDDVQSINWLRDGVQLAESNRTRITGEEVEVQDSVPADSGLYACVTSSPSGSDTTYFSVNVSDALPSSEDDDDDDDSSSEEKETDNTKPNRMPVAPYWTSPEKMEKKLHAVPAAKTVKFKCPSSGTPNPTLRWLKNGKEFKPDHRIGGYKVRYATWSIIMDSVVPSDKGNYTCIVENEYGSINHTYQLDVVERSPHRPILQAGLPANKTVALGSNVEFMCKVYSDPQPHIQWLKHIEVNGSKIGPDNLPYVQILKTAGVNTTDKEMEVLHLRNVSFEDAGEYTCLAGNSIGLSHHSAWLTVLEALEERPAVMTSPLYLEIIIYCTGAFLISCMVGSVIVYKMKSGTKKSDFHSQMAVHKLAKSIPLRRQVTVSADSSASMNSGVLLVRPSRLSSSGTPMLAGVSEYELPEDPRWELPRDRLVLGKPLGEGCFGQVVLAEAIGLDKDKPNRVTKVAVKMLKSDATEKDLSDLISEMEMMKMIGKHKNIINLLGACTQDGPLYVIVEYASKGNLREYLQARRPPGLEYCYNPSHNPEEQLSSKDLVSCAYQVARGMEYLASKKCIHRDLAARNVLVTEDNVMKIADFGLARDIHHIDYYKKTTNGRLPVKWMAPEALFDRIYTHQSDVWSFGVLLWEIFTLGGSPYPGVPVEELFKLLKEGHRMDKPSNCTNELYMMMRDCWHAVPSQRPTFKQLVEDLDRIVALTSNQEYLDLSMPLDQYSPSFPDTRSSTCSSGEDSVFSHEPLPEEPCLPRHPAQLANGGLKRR

[19] = molecular target: Tyrosine-protein kinase Fes/Fps (Homo sapiens) (UniProt P07332); experiment: Binding affinity to wild-type human partial length FES (I527 to R822 residues) expressed in Escherichia coli BL21 at 1 uM by Kinomescan method relative to control
[20] = molecular target: Serine/threonine-protein kinase Nek1 (Homo sapiens) (UniProt Q96PY6); experiment: Binding affinity to wild-type human partial length NEK1 (M1 to K278 residues) expressed in Escherichia coli BL21 at 1 uM by Kinomescan method relative to control
[21] = molecular target: Serine/threonine-protein kinase NIM1 (Homo sapiens) (UniProt Q8IY84); experiment: Binding affinity to wild-type human partial length NIM1 (Q44 to N355 residues) expressed in HEK293 cells at 1 uM by Kinomescan method relative to control; format: cell-based
[22] = molecular target: Calcium/calmodulin-dependent protein kinase type II subunit gamma (Homo sapiens) (UniProt Q13555); experiment: Binding affinity to wild-type human partial length CAMK2G (R9 to A303 residues) expressed in Escherichia coli BL21 at 1 uM by Kinomescan method relative to control
Calcium/calmodulin-dependent protein kinase type II subunit gamma (Homo sapiens), sequence (Q13555 whole entry, the tested form may be a part): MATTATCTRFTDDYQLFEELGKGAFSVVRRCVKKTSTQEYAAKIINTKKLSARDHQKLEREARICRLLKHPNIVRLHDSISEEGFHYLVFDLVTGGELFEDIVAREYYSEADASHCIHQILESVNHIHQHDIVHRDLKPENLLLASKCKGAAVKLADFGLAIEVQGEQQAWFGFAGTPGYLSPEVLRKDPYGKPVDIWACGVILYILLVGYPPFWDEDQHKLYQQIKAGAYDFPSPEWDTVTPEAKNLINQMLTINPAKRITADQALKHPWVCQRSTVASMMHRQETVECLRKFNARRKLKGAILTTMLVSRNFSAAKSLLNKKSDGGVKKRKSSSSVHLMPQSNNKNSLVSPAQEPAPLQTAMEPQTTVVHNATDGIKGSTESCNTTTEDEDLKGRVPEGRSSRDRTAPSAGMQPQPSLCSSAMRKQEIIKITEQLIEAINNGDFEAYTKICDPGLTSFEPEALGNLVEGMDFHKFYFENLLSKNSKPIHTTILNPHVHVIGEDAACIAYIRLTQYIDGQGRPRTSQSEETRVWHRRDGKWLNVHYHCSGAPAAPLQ

[23] = molecular target: cGMP-dependent protein kinase 1 (Homo sapiens) (UniProt Q13976); experiment: Binding affinity to wild-type human partial length PRKG1 (L339 to F686 residues) expressed in Escherichia coli BL21 at 1 uM by Kinomescan method relative to control
[24] = molecular target: Mitogen-activated protein kinase kinase kinase 19 (Homo sapiens) (UniProt Q56UN5); experiment: Binding affinity to wild-type human partial length YSK4 (T1019 to H1328 residues) expressed in HEK293 cells at 1 uM by Kinomescan method relative to control; format: cell-based
Mitogen-activated protein kinase kinase kinase 19 (Homo sapiens), sequence (Q56UN5 whole entry, the tested form may be a part): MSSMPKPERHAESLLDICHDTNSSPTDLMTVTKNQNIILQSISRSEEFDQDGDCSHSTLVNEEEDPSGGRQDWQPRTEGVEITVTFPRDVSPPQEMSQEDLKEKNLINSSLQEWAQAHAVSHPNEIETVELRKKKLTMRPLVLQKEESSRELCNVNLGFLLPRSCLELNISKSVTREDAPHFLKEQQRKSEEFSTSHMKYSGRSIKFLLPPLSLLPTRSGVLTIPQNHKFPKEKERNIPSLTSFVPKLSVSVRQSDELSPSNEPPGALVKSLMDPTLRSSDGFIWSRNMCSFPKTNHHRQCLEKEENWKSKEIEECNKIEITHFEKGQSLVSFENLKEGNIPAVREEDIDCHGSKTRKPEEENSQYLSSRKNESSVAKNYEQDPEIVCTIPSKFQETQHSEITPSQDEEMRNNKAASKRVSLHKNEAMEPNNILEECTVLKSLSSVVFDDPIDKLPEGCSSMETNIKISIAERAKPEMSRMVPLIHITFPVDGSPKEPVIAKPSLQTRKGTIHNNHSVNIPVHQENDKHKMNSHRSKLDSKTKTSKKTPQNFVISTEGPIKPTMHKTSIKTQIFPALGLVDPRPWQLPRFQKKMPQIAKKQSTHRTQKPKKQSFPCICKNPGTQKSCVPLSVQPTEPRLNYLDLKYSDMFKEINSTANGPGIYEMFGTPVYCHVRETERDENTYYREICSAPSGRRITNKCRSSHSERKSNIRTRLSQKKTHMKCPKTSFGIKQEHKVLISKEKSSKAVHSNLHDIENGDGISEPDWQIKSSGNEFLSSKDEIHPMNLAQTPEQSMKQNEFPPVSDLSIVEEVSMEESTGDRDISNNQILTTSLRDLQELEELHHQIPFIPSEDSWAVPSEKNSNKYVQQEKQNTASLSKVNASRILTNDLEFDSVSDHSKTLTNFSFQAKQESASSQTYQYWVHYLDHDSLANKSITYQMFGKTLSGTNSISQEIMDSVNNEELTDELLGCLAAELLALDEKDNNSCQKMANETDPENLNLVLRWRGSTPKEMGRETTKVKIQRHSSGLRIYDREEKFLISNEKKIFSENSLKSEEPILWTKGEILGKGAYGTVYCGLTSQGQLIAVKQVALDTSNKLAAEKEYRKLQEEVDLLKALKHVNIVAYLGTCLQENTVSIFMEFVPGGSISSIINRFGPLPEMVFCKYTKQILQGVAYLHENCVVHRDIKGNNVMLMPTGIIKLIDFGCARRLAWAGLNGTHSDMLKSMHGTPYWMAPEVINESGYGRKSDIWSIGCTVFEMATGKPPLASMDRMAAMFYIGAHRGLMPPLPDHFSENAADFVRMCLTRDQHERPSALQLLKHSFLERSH

[25] = molecular target: Cyclin-dependent kinase 9 (Homo sapiens) (UniProt P50750); experiment: Binding affinity to wild-type human full length CDK9 (M1 to F372 residues) expressed in Escherichia coli BL21 at 1 uM by Kinomescan method relative to control; procedure, shortened: as §2

In the case of `C=CC(=O)Nc1ccc(C(=O)Nc2ccc(Nc3ncc4c(n3)N(C)c3ccc(C)cc3C(=O)N4C)cc2)cc1`, the Activity [1] is reported as 99%, the Activity [2] is reported as 95% and the Activity [3] is reported as 86%. For the same molecule, the Activity [4] was 98%, the Activity [5] was 85% and the Activity [6] was 88%. For the same molecule, the Activity [7] was 100%, the Activity [8] was 100% and the Activity [9] was 84%. The Activity [10] was 96%, the Activity [11] was 100% and the Activity [12] was 100%. For the same molecule, the Activity [13] was 100%, the Activity [14] was 85% and the Activity [15] was 98%. For the same molecule, the Activity [16] was 100%, the Activity [17] was 93% and the Activity [18] was 84%. For the same molecule, the Activity [19] was 90%, the Activity [20] was 94% and the Activity [21] was 98%. For the same molecule, the Activity [22] was 100%, the Activity [23] was 100% and the Activity [24] was 72%. For the same molecule, the Activity [25] was 97%.

For `CCC(=O)Nc1ccc(C(=O)Nc2ccc(Nc3ncc4c(n3)N(C)c3ccc(C)cc3C(=O)N4C)cc2)cc1`, the Activity [1] was 81%, the Activity [2] was 100% and the Activity [3] was 99%. It also gave an Activity [4] of 96%, an Activity [5] of 100% and an Activity [6] of 100%. For the same molecule, the Activity [7] was 94%, the Activity [8] was 90% and the Activity [9] was 70%. For the same molecule, the Activity [10] was 90%, the Activity [11] was 93% and the Activity [12] was 97%. It also gave an Activity [13] of 78%, an Activity [14] of 85% and an Activity [15] of 89%. The Activity [16] was 65%, the Activity [17] was 87% and the Activity [18] was 82%. It also gave an Activity [19] of 99%, an Activity [20] of 100% and an Activity [21] of 100%. For the same molecule, the Activity [22] was 97%, the Activity [23] was 100% and the Activity [24] was 77%. For the same molecule, the Activity [25] was 97%.

— ChEMBL document CHEMBL4184148 (Bioorg Med Chem Lett, 2017)
